The record followed here is ChEMBL document CHEMBL1932986, “Synthesis and in vitro antimycobacterial activity of compounds derived from (R)- and (S)-2-amino-1-butanol - The crucial role of the configuration” (Eur J Med Chem, 2012).

Assay [1] has as its system Bacillus subtilis. Nature of the assay: Antibacterial activity against Bacillus subtilis ATCC 6633 at 20 mg/ml after 24 hrs by agar diffusion test. The format is functional, organism-based. The procedure, abridged: (§1)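 Agar diffusion: bacteria grown 24 h at 37 °C on nutrient agar; wells cut in the seeded agar are filled with compound solution in DMSO. Read-out is the diameter of the clear zone around the application point.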

Assay [2] concerns Bacillus. In words: Antibacterial activity against Bacillus idosus B 241 at 20 mg/ml after 24 hrs by agar diffusion test. Format: functional, organism-based. A digest of the protocol: as §1
Assay [3] concerns Priestia megaterium. Nature of the assay: Antibacterial activity against Bacillus megaterium NRRL 1353895 at 20 mg/ml after 24 hrs by agar diffusion test. The format is functional, organism-based. The procedure, abridged: as §1
The subject of assay [4] is Bacillus mycoides. Nature of the assay: Antibacterial activity against Bacillus mycoides DSMZ 274 at 20 mg/ml after 24 hrs by agar diffusion test. The format is functional, organism-based. The procedure, abridged: as §1
Assay [5] deals with Bacillus cereus. In words: Antibacterial activity against Bacillus cereus ATCC 11778 at 20 mg/ml after 24 hrs by agar diffusion test. Format: functional, organism-based. A digest of the protocol: as §1
The test system of assay [6] is Acinetobacter johnsonii. Nature of the assay: Antibacterial activity against Acinetobacter johnsonii ATCC 17909 at 20 mg/ml after 24 hrs by agar diffusion test. Format: functional. A digest of the protocol: as §1
Assay [7] concerns Micrococcus luteus. In words: Antibacterial activity against Sarcina lutea ATCC 9341 at 20 mg/ml after 24 hrs by agar diffusion test. The format is functional, organism-based. A digest of the protocol:
as §1

Assay [8] deals with Micrococcus luteus. In words: Antibacterial activity against Micrococcus luteus ATCC 9631 at 20 mg/ml after 24 hrs by agar diffusion test. The format is functional, organism-based. A digest of the protocol: as §1
The test system of assay [9] is Bacillus subtilis. In words: Antibacterial activity against Bacillus subtilis ATCC 6633 at 4 mg/ml after 24 hrs by agar diffusion test. Format: functional, organism-based. The procedure, abridged:
as §1

The test system of assay [10] is Bacillus. In words: Antibacterial activity against Bacillus idosus B 241 at 4 mg/ml after 24 hrs by agar diffusion test. Format: functional, organism-based. The procedure, abridged: as §1
Assay [11] deals with Priestia megaterium. Nature of the assay: Antibacterial activity against Bacillus megaterium NRRL 1353895 at 4 mg/ml after 24 hrs by agar diffusion test. The format is functional, organism-based. A digest of the protocol:
as §1

The subject of assay [12] is Bacillus mycoides. Nature of the assay: Antibacterial activity against Bacillus mycoides DSMZ 274 at 4 mg/ml after 24 hrs by agar diffusion test. Format: functional, organism-based. The procedure, abridged:
as §1

Assay [13] relates to Bacillus cereus. Nature of the assay: Antibacterial activity against Bacillus cereus ATCC 11778 at 4 mg/ml after 24 hrs by agar diffusion test. Format: functional, organism-based. A digest of the protocol:
as §1

The subject of assay [14] is Acinetobacter johnsonii. In words: Antibacterial activity against Acinetobacter johnsonii ATCC 17909 at 4 mg/ml after 24 hrs by agar diffusion test. Format: functional. The procedure, abridged:
as §1

Assay [15] has as its system Micrococcus luteus. Nature of the assay: Antibacterial activity against Sarcina lutea ATCC 9341 at 4 mg/ml after 24 hrs by agar diffusion test. Format: functional, organism-based. A digest of the protocol:
as §1

Assay [16] concerns Micrococcus luteus. In words: Antibacterial activity against Micrococcus luteus ATCC 9631 at 4 mg/ml after 24 hrs by agar diffusion test. The format is functional, organism-based. A digest of the protocol: as §1
Assay [17] relates to Candida tropicalis. In words: Antifungal activity against Candida tropicalis ATCC 20336 at 25 mg/ml after 72 hrs by agar diffusion test. The format is functional. The conditions noted are these: ATCC 20336, 72 h, read-out: DIZ. The procedure, abridged:
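Yeast grown on yeast peptone dextrose agar; wells cut in the seeded agar are filled with compound solution in DMSO. Read-out is the diameter of the clear inhibition zone.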

As for GENTAMICIN, the inhibition zone (IZ) in assay [1] is 30 mm; in assay [2] it was 35 mm; in assay [3] it was 36 mm; in [4], 32 mm; in [5], 29 mm; in assay [6] it was 39 mm. In addition, the inhibition zone (IZ) in [7] is 34 mm; in [8], 38 mm; in [9] it was 27 mm; in assay [10], 29 mm; in assay [11], 30 mm; in assay [12], 28 mm. Moreover, the inhibition zone (IZ) in assay [13] worked out at 26 mm; in [14] it was 31 mm; in assay [15], 28 mm; in assay [16] it was 28 mm.
Consider `OC(Cn1cncn1)(Cn1cncn1)c1ccc(F)cc1F` [FLUCONAZOLE], for which the zone of inhibition at 25000 µg/mL in assay [17] amounted to 35 mm.
